Bioassay records (PubChem BioAssay)
HKDC1 act = increases human hexokinase HKDC1 activity; activity change, negative = activation, % at 20 µM; 340,000 compounds, 0.056% hits; recombinant HKDC1, G6PDH/diaphorase resazurin fluorescence; active compounds read low; AID 493187;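 active means activation of 40% or more at 20 µM, a change of -40% or lower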
Target sequence (Q2TB90 whole entry, looked up): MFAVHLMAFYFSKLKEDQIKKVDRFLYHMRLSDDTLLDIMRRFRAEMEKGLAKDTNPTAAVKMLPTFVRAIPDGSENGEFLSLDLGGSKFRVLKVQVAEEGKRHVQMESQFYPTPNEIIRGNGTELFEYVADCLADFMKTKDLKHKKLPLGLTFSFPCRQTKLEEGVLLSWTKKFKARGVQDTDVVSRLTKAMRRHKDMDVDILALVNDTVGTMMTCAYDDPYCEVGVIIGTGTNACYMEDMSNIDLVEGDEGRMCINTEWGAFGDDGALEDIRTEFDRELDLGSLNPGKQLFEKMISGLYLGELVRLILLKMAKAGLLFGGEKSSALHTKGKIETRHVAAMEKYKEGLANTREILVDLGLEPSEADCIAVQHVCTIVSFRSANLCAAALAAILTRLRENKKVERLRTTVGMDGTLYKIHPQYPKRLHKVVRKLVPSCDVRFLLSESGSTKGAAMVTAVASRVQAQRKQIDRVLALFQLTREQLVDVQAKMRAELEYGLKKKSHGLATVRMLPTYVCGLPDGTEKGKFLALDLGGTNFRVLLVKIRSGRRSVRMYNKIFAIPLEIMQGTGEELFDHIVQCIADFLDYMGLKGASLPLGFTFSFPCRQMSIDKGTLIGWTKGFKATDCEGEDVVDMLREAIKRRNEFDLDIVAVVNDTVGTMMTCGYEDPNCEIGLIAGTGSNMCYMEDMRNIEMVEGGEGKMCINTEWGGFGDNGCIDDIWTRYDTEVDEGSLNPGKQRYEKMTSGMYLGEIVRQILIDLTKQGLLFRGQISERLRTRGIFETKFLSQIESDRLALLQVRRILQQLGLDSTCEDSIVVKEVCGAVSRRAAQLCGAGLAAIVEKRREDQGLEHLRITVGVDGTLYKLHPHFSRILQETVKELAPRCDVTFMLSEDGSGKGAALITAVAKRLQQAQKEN
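Material: in-house human HKDC1 enzyme, G6PDH and diaphorase coupling enzymes | Quantity: HKDC1 at 5 µg/mL final | Medium: Tris buffer at pH 8.0 containing MgCl2 | Compound dosing: 20 µM single dose | Schedule: 90 min reaction at room temperature, dark | Measured by: Resorufin fluorescence, 525/613 nm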
Large screens that a line does not name were inactive. A selection follows.

S=C(NCc1ccccn1)NN=Cc1ccccn1	HKDC1 act -44.1
O=[N+]([O-])c1ccc(-c2csc(N/N=C/c3cccnc3)n2)cc1	none
Cc1ccc(C(=O)/C=C/c2cc(Br)cc(Br)c2O)o1	none
COc1cc(OC)cc(C(=O)NC(=S)NNC(=O)c2cnccn2)c1	HKDC1 act -41.6
Cc1cc(C)c(S(=O)(=O)/N=C2/C=C(SCC(=O)O)C(=O)c3ccccc32)cc1C	none
O=C(O)[C@@H](c1ccccc1)N1Cc2ccccc2C1=O	none
Cc1nc([N+](=O)[O-])c(Br)n1CC(=O)c1ccc2ccccc2c1	none
O=C(NCc1ccncc1)C(=O)N/N=C/c1ccc(OCc2ccccc2)cc1	HKDC1 act -58.4
O=C1C=C(N2CCCCC2)c2ccccc2C1=O	none
CCCC(=O)N1CCN(Cc2ccc3c(c2)OCO3)CC1	HKDC1 act -56.9
COc1ccc(S(=O)(=O)Nc2cc(SCC(=O)O)c(O)c3ccccc23)cc1	none
O=C(O)c1cccc(-c2ccc(/C=c3/sc4nc5ccccc5n4c3=O)o2)c1	none
O=C(C1=C(O)C(=O)N(c2nc3ccc(Cl)cc3s2)C1c1ccco1)c1ccco1 (stereo unspecified)	none
O=C(CN1C(=O)/C(=C2\SC(=S)N(CCS(=O)(=O)O)C2=O)c2ccccc21)Nc1cccc(Br)c1	none
O=S(=O)(NC1c2cccc3cccc(c23)C1N1CCN(CCO)CC1)c1ccccc1 (stereo unspecified)	HKDC1 act -66.1
Cc1ccc(S(=O)(=O)N(C(=O)c2ccncc2)c2ccc(OC(=O)c3ccncc3)c3ccccc23)c(C)c1	none
CCC(Sc1nc(C)cc(C)n1)C(=O)NC1=NN=C(c2ccc(C)cc2)CS1 (stereo unspecified)	HKDC1 act -149.5
NC1=C(Br)C(=O)c2ncccc2C1=O	none
O=C(Nc1ccc2nc(-c3ccco3)c(-c3ccco3)nc2c1)NC1CC1	none
O=C1C=C(c2c(O)ccc3ccccc23)c2ccccc2C1=O	none
CCNc1ccc(Br)cc(C(=O)/C=C/c2c(Cl)cccc2Cl)c1=O	none
COc1cc(/C=C(\C#N)c2nc3ccc(C)cc3[nH]2)cc([N+](=O)[O-])c1O	none
CC(C)(C)n1[nH]c2c3c(ccc2c1=O)C(=O)c1ccccc1C3=O	none
CCc1c(C)c(C#N)c2nc3ccccc3n2c1NC	HKDC1 act -65.6
COc1ccc2cc(/C=N/NC(=O)c3c(Cl)cnn3C)c(Cl)nc2c1	HKDC1 act -74.9
Cc1cccn2c(=O)c3cc(C(N)=S)c(=N)n(CCCN4CCOCC4)c3nc12	HKDC1 act -53.8
CC(OC(=O)c1cc(O)c2ccccc2c1O)C(=O)Nc1ccc(C(N)=O)cc1 (stereo unspecified)	none
O=C(N/N=C1/C(=O)c2cccc3cccc1c23)c1ccc(Cl)cc1	none
Cc1oc2c(c1C(=O)c1ccccc1)C(=O)C(=O)c1ccccc1-2	none
COc1ccc2[nH]c3c4c(ccc3c2c1)C(=O)C=CC4=O	none
CCOC(=O)/C(=C\c1cccnc1)C(=O)c1cc(C(C)=O)c(Nc2ccccc2)s1	none
CC(C)c1nc2oc3c(NCc4ccccn4)ncnc3c2c2c1COC(C)(C)C2	none
CC(=O)NC1C(=O)N(CCN2CCOCC2)c2ccc(Cl)cc21 (stereo unspecified)	none
O=C(CCCCC(=O)Sc1ccccc1)Sc1ccccc1	none
O=C(CSc1n[nH]c(-c2ccccc2)n1)Nc1ncc(Br)cc1Br	none
Oc1ccc(/C=N/NC(=S)Nc2cccnc2)c(O)c1	HKDC1 act -40.3
CCCN(CCC)C(=S)NC(=O)c1ccc(-c2ccccc2)cc1	HKDC1 act -47.6
CN(c1ccc(C(=O)N2CCN(Cc3ccccc3)CC2)cc1)S(=O)(=O)c1ccccc1	HKDC1 act -75.7
O=C(O)CSc1cc(NS(=O)(=O)c2ccc(Cl)cc2)c2ccccc2c1O	none
O=S(=O)(NC1c2cccc3cccc(c23)C1N1CCNCC1)c1ccccc1 (stereo unspecified)	HKDC1 act -55.8
Cc1ccc(SC2=C(N(C)C)C(=O)c3ccccc3C2=O)cc1	none
Cn1c(/N=C/c2c(O)ccc3ccccc23)nc2ccccc21	none
c1ccc(Nc2cc(Nc3ccccc3)[nH]n2)cc1	HKDC1 act -46.9
Nc1ccc(N)c(C(=O)O)c1	none
O=C1NC(=S)S/C1=C\c1ccc(SCc2ccco2)o1	none
COC(=O)CCC(=O)OC1(C)C(=O)C2=CN(Cc3ccc4c(c3)OCO4)C(c3ccc(OC)cc3)=CC2=C(Br)C1=O (stereo unspecified)	none
O=c1[nH]c(=O)c2nc3c4ccccc4c4ccccc4c3nc2[nH]1	none
CC(=NNC(=S)N1CC2CCC(CC2)C1)c1cccc(C)n1	HKDC1 act -46.5
Cc1ccc(-n2c3nc(=O)[nH]c(=O)c-3cc3cc([N+](=O)[O-])ccc32)cc1	none
N#C/C(C(N)=O)=c1/ccc2c(c1)N1C3=C(CCCC3)CC3CCCCC31N=2 (stereo unspecified)	none
COc1ccc(-c2cc3ccccc3[nH]2)cc1	none
O=c1oc2c(O)c(O)cc3c(=O)oc4c(O)c(O)cc1c4c23	none
Cc1ccc(C(=O)ONc2ccc(N=NC(=O)c3ccccc3O)cc2)cc1	none
Cc1ccc(NC2=C/C(=N\S(=O)(=O)c3cccs3)c3ccccc3C2=O)c(C)c1	none
